The results in this text go back to ChEMBL document CHEMBL1122885, “Imidazo[1,5-a]pyridines: a new class of thromboxane A2 synthetase inhibitors” (J Med Chem, 1985).

Molecules are shown by their SMILES.

Series [1] deals with T1, Thromboxane-A synthase (Homo sapiens, UniProt P24557).
T1 sequence (P24557 whole entry): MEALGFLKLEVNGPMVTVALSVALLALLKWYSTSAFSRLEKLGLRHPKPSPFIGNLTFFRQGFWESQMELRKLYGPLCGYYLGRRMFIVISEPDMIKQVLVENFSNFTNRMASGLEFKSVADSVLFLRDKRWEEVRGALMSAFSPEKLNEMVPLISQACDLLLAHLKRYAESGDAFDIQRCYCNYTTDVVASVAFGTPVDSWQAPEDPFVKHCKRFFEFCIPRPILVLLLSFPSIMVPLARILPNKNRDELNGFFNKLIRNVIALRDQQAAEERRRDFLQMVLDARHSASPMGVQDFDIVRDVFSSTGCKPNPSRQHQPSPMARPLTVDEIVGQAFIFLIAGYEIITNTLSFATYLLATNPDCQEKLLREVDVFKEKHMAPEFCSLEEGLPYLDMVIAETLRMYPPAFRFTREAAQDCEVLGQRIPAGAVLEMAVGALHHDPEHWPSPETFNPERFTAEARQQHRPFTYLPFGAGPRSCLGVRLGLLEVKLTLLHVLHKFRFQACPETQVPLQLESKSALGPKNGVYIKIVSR
The series can be described thus: In vitro inhibition of thromboxane A2 synthetase from human platelets. A digest of the protocol:
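Human platelet microsomal Tx synthetase, mixed with solubilized partially purified sheep seminal vesicle PGH2 synthetase to make endoperoxide in situ from [1-14C]arachidonic acid (2 nmol). Buffer 0.1 M Tris-HCl pH 7.5 with tryptophan 5 mM and hemoglobin 0.2 μM; 30 min, 37 °C. PGE2 reduced; TLC, scintillation counting. IC50 read graphically as 50% fall in TxB2/PGF2(α+β) count ratio; mean of ≥2 experiments.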

Series [2] deals with Prostacyclin synthase (Bos taurus). The series can be described thus: In vitro inhibitory activity against prostacyclin synthetase.
In series [3] the target is T1, Thromboxane-A synthase. The series can be described thus: In vitro inhibitory activity against thromboxane A2 synthetase with lysed human platelets as the enzyme source. Summed up: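 Crude microsomal Tx synthetase from human platelets plus partially purified sheep seminal vesicle PGH2 synthetase forming endoperoxide in situ from [1-14C]arachidonic acid (4 μM); 0.1 M Tris-HCl pH 7.5, 5 mM tryptophan, 0.2 μM hemoglobin; 30 min, 37 °C. PGE2 reduced to PGF2(α+β); products separated by TLC and counted by scintillation. IC50 read graphically at 50% of control TxB2/PGF2(α+β) count ratio; mean of ≥2 experiments.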

A short description of series [4]: Partition coefficient (logP). It counts as physicochemical. The following applies: octanol/water.
Series [5] concerns the target Cyclooxygenase (Ovis aries). The experiment in a line: In vitro inhibitory activity against Prostaglandin G/H synthase.

In turn, `OCCCCCCc1cccc2cncn12` came in with a half-maximal inhibitory concentration (IC50) in series [1] of 280 nM.
Regarding `CCCCCCCc1cccc2cncn12`, half-maximal inhibition in series [1] (IC50) required 3300 nM.
In series [1], `c1cc(CCCCCc2nnn[nH]2)n2cncc2c1` displayed an IC50 of 19 nM.
The same measure, in the same setting: then `O=C(O)CCCCc1ccc2cncn2c1`, with 3300 nM.
The same measure, in the same setting: then `O=C(O)/C=C/CCCCCc1cccc2cncn12`, with 40 nM; and `Cc1ncc2cccc(CCCCCC(=O)O)n12`, with 25000 nM.
Consider `O=C(O)CCCCCc1cccc2cncn12` [PIRMAGREL], for which the IC50 was 100000 nM in series [2], 3.2 nM in series [3] and 10000 nM in series [5]. In series [4], the logP came to 1.1.
With `O=C(O)CCCCCCc1cccc2cncn12`, in series [4], the logP was 1.54. This compound also came in with an IC50 in series [1] of 5.2 nM.
In the case of `CNC(=O)CCCCCc1cccc2cncn12`, half-maximal inhibition in series [1] (IC50) required 270 nM.
For `CN(C)C(=O)CCCCCc1cccc2cncn12`, half-maximal inhibition in series [1] (IC50) required 550 nM.
Same read-out and setting: then `c1cc(CCCCc2nnn[nH]2)n2cncc2c1`, with 11 nM; and `O=C(O)CCCCc1ccn2cncc2c1`, with 4700 nM.
Turning to `O=C(O)CCCCc1cccc2cncn12`, in series [4], the logP came to 0.7. The IC50 in series [1] is 41 nM.
In series [4], `O=C(O)CCCCCCCc1cccc2cncn12` gave a log partition coefficient (logP) of 2.01. The same compound displayed an IC50 in series [1] of 21 nM.
On to `O=C(O)/C=C/CCCc1cccc2cncn12`, for which it took 4.8 nM to reach half-maximal inhibition in series [1] (IC50).
In series [1], `O=C(O)CCCCc1cccn2cncc12` displayed an IC50 of 390 nM.
Still for that read-out and setting: then `NC(=O)CCCCCc1cccc2cncn12`, with 77 nM; and `CCOC(=O)CCCCCc1cccc2cncn12`, with 330 nM; and `O=C(O)/C=C/C=C/c1cccc2cncn12`, with 28 nM.
`O=C(CCCCCc1cccc2cncn12)NO` had an IC50 in series [1] of 20 nM.
On the same count and under the same terms, then `N#CCCCCCc1cccc2cncn12`, with 630 nM; and `C/C(=C\CCCCCc1cccc2cncn12)C(=O)O`, with 19 nM.
